Reference: PMC6469399 (Chemistry (Weinheim an der Bergstrasse, Germany), 2019)

Columns and labels:
[1] = molecular target: T1, F508del-CFTR (Homo sapiens, UniProt P13569, DEL508-508); assay: TECC; assay type: cell-based; settings: F508del CFBE41o- cells; % activity of the 3 μM VX-809 response
Method in brief: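 F508del CFBE41o- monolayers were pre-incubated 24 h with a range of test-compound concentrations, with DMSO as vehicle and 3 μM VX-809 as positive control in every experiment. Equivalent current (ΔIeq) was recorded as AUC after forskolin (10 μM) + VX-770 (1 μM) stimulation, then CFTRinh-172 (20 μM) inhibition. Response is expressed as % of VX-809 response; n = 3–5; two-way ANOVA with Tukey test versus vehicle.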

[2] = molecular target: T1, F508del-CFTR; assay type: cell-based
[3] = molecular target: T2, G551D-CFTR (Homo sapiens, UniProt P13569, G551D); assay: Ussing chamber potentiation assay, Fischer Rat Thyroid; assay type: cell-based
[4] = molecular target: T3, WT-CFTR (Homo sapiens, UniProt P13569); assay: Patch clamp analysis, macroscopic currents in excised inside-out patch; assay type: biochemical
[5] = molecular target: T2, G551D-CFTR; assay: Ussing chamber potentiation assay, G551D CFBE41o- monolayers; assay type: cell-based
[6] = molecular target: T3, WT-CFTR; assay: Ussing chamber potentiation assay, WT CFBE41o- monolayers; assay type: cell-based
[7] = Metabolic stability in human hepatic microsomes; assay type: in vitro ADME

COc1ccc(C2(C(=O)Nc3ccc(C)c(-c4cccc(C(=O)O)c4)n3)CC2)cc1 [compound 33]
Maximal Response [1]: 49.9%

CC(C)(C)c1cc(C(C)(C)C)c(NC(=O)c2c[nH]c3ccccc3c2=O)cc1O [VX-770, Ivacaftor]
EC50 [2]: 1890 ± 1390 nM | EC50 [3]: 428 ± 167 nM | Maximal Response G551D FRT ([3]; G551D FRT cells, % activity of the VX-770 response, Inactive = no statistically significant response above DMSO vehicle): 100.0% | EC50 [4]: 1.3 ± 0.3 nM | increase of current at lowest dose tested ([4]; WT-CFTR patch clamp, 0.2 nM): ~ 12% | EC50 [5]: 77.7 ± 27.2 nM | Maximal Response G551D CFBE ([5]; G551D CFBE41o-, % activity of the VX-770 response, Inactive = no statistically significant response above DMSO vehicle): 100.0% | EC50 [6]: 36.5 ± 21.3 nM | Maximal Response WT CFBE ([6]; WT CFBE41o-, % activity of the VX-770 response, Inactive = no statistically significant response above DMSO vehicle): 100.0% | CLHEP, predicted hepatic clearance, human ([7]; calculated from CLINT, human): 14.4 mL min^−1 kg ^−1 | CLINT, intrinsic clearance in human hepatic microsomes ([7]; human hepatic microsomes): 45.6 mL min^−1 kg ^−1
